Values after ≈ are worked out from the molar mass of the structure shown.
Columns and labels:
Assay type in all cases: functional
[1] = In vitro antifungal activity against 6 filamentous fungi
In short: (§1)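 Agar dilution on Kimmig's agar with 0.5% glycerol, using ATCC strains or clinical isolates. Drug stocks were 800 μg/mL in 50% ethanol, tested as 2-fold dilutions from 80 to 0.03 μg/mL. Inocula were 10⁵ cfu/mL. […] Geometric means took >80 as 160 and ≤0.03 as 0.03.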

[2] = In vitro for antifungal activity against 10 yeasts; in short: as §1
[3] = tested on: Candida albicans; assay: In vivo antifungal activity against murine candidosis model after peroral administration with 1 mg/kg at various time intervals. (percent protection for 100% mortality with fluconazole-treated group.); conditions: route oral
In short: (§2)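 Groups of 10 male mice were infected iv with 0.2 mL of C. albicans at 2 to 8×10^7 cfu/mL. Drug was given orally as a suspension in 1% Tween + 0.2% carboxymethylcellulose at 1, 4 and 24 h post-infection; controls got vehicle only. Survival was scored on days 3, 5, 7 and 9. Read-out was % survival on the day all untreated controls died, or on the day all mice given fluconazole at the same dose died.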

[4] = tested on: Candida albicans; assay: In vivo antifungal activity against murine candidosis model after peroral administration with 1 mg/kg at various time intervals. (percent protection for 100% mortality with untreated group); conditions: route oral; in short: as §2
[5] = tested on: Candida albicans; assay: In vivo antifungal activity against murine candidosis model after peroral administration with 0.5 mg/kg at various time intervals. (percent protection for 100% mortality with fluconazole-treated group.); conditions: route oral; in short: as §2
[6] = tested on: Candida albicans; assay: In vivo antifungal activity against murine candidosis model after peroral administration with 0.5 mg/kg at various time intervals. (percent protection for 100% mortality with untreated group); conditions: route oral; in short: as §2

| Structure (SMILES) | MIC ([1]; read-out: MIC) | MIC ([2]; read-out: MIC) | Protection [3] | Protection [4] | Protection [5] | Protection [6] | MIC [1] | MIC [2] |
| --- | --- | --- | --- | --- | --- | --- | --- | --- |
| C[C@@H](n1cnc2cc(N)c(F)cc2c1=O)[C@](O)(Cn1cncn1)c1ccc(F)cc1F | 50 µg/mL (≈ 116 µM) | 8.7 µg/mL (≈ 20.2 µM) |  |  |  |  |  |  |
| C[C@@H](n1cnc2cccc(F)c2c1=O)[C@](O)(Cn1cncn1)c1ccc(F)cc1F | 57 µg/mL (≈ 137 µM) | 4.3 µg/mL (≈ 10.4 µM) | 0% | 0% |  |  |  |  |
| C[C@@H](n1cnc2cc(-n3ncnn3)ccc2c1=O)[C@](O)(Cn1cncn1)c1ccc(F)cc1F | 57 µg/mL (≈ 122 µM) | 1.5 µg/mL (≈ 3.22 µM) |  |  |  |  |  |  |
| C[C@@H](n1cnc2cc(OCC(F)F)ccc2c1=O)[C@](O)(Cn1cncn1)c1ccc(F)cc1F | 25 µg/mL (≈ 52.4 µM) | 1.4 µg/mL (≈ 2.93 µM) |  |  | 0% | 100% |  |  |
| C[C@@H](n1cnc2cc(OCC(F)(F)C(F)F)ccc2c1=O)[C@](O)(Cn1cncn1)c1ccc(F)cc1F | 18 µg/mL (≈ 34.1 µM) | 0.4 µg/mL (≈ 0.758 µM) |  |  | 100% | 100% |  |  |
| C[C@@H](n1cnc2ccccc2c1=O)[C@](O)(Cn1cncn1)c1ccc(F)cc1F | 8.9 µg/mL (≈ 22.4 µM) | 1.2 µg/mL (≈ 3.02 µM) | 0% | 10% |  |  |  |  |
| CSc1ccc2c(=O)n([C@H](C)[C@](O)(Cn3cncn3)c3ccc(F)cc3F)cnc2c1 | 3.8 µg/mL (≈ 8.57 µM) | 0.5 µg/mL (≈ 1.13 µM) |  |  | 40% | 100% |  |  |
| C[C@@H](n1cnc2cc(N3CCN(c4ccc(Cl)cc4)CC3)ccc2c1=O)[C@](O)(Cn1cncn1)c1ccc(F)cc1F | 2.8 µg/mL (≈ 4.73 µM) | 0.2 µg/mL (≈ 0.338 µM) |  |  | 0% | 60% |  |  |
| C[C@@H](n1cnc2cc(OCCF)ccc2c1=O)[C@](O)(Cn1cncn1)c1ccc(F)cc1F | 28 µg/mL (≈ 60.9 µM) | 1.4 µg/mL (≈ 3.05 µM) |  |  | 0% | 0% |  |  |
| Cc1cc(Br)c2ncn([C@H](C)[C@](O)(Cn3cncn3)c3ccc(F)cc3F)c(=O)c2c1 | > 80 µg/mL | 2.1 µg/mL (≈ 4.28 µM) | 0% | 0% |  |  |  |  |
| Cc1cccc2c(=O)n([C@H](C)[C@](O)(Cn3cncn3)c3ccc(F)cc3F)cnc12 | 80 µg/mL (≈ 194 µM) | 2.3 µg/mL (≈ 5.59 µM) | 0% | 10% |  |  |  |  |
| Cc1cc(C)c2ncn([C@H](C)[C@](O)(Cn3cncn3)c3ccc(F)cc3F)c(=O)c2c1 | > 80 µg/mL | 3.8 µg/mL (≈ 8.93 µM) | 0% | 0% |  |  |  |  |
| CC[C@H]([C@H](C)O)n1ncn(-c2ccc(N3CCN(c4ccc5c(=O)n([C@H](C)[C@](O)(Cn6cncn6)c6ccc(F)cc6F)cnc5c4)CC3)cc2)c1=O | > 80 µg/mL | 32 µg/mL (≈ 44 µM) |  |  |  |  |  |  |
| C[C@@H](n1cnc2c(Cl)cc(Cl)cc2c1=O)[C@](O)(Cn1cncn1)c1ccc(F)cc1F | > 80 µg/mL | 1.7 µg/mL (≈ 3.65 µM) | 0% | 100% |  |  |  |  |
| C[C@@H](n1cnc2c(Br)cc(Br)cc2c1=O)[C@](O)(Cn1cncn1)c1ccc(F)cc1F | > 80 µg/mL | 2.6 µg/mL (≈ 4.68 µM) | 0% | 10% |  |  |  |  |
| Cc1ccc2ncn([C@H](C)[C@](O)(Cn3cncn3)c3ccc(F)cc3F)c(=O)c2c1 | 45 µg/mL (≈ 109 µM) | 1.4 µg/mL (≈ 3.4 µM) | 0% | 40% |  |  |  |  |
| C[C@@H](n1cnc2cc(S(=O)(=O)c3ccccc3)ccc2c1=O)[C@](O)(Cn1cncn1)c1ccc(F)cc1F | 8.7 µg/mL (≈ 16.2 µM) | 1.2 µg/mL (≈ 2.23 µM) |  |  | 0% | 0% |  |  |
| C[C@@H](n1cnc2ccc(Cl)cc2c1=O)[C@](O)(Cn1cncn1)c1ccc(F)cc1F | 50 µg/mL (≈ 116 µM) | 1 µg/mL (≈ 2.32 µM) | 0% | 40% |  |  |  |  |
| C[C@@H](n1cnc2cc3ccccc3cc2c1=O)[C@](O)(Cn1cncn1)c1ccc(F)cc1F | 45 µg/mL (≈ 101 µM) | 0.4 µg/mL (≈ 0.894 µM) | 0% | 30% |  |  |  |  |
| C[C@@H](n1cnc2cc(N3CCN(c4ccc([N+](=O)[O-])cc4)CC3)ccc2c1=O)[C@](O)(Cn1cncn1)c1ccc(F)cc1F | > 80 µg/mL | 7.9 µg/mL (≈ 13.1 µM) |  |  |  |  |  |  |
| C[C@@H](n1cnc2cc(N3CCOC3=O)ccc2c1=O)[C@](O)(Cn1cncn1)c1ccc(F)cc1F | 80 µg/mL (≈ 166 µM) | 8.7 µg/mL (≈ 18 µM) |  |  |  |  |  |  |
| C[C@@H](n1cnc2cc(S(C)(=O)=O)ccc2c1=O)[C@](O)(Cn1cncn1)c1ccc(F)cc1F | > 80 µg/mL | 11 µg/mL (≈ 23.1 µM) |  |  | 80% | 100% |  |  |
| C[C@@H](n1cnc2cc(NC(=O)C(F)(F)F)c(F)cc2c1=O)[C@](O)(Cn1cncn1)c1ccc(F)cc1F | 80 µg/mL (≈ 152 µM) | 8.1 µg/mL (≈ 15.4 µM) |  |  |  |  |  |  |
| C[C@@H](n1cnc2cc(Cl)ccc2c1=O)[C@](O)(Cn1cncn1)c1ccc(F)cc1F (stereo in doubt; 75) [ALBACONAZOLE] |  |  |  |  |  |  | 33 µg/mL (≈ 76.4 µM) | 1 µg/mL (≈ 2.32 µM) |

Reference: ChEMBL document CHEMBL1131232, “New azole antifungals. 3. Synthesis and antifungal activity of 3-substituted-4(3H)-quinazolinones” (J Med Chem, 1998)
